Series [1] is described as follows: Inhibition of His-6-tagged HIV-1 integrase-recombinant flag-tagged LEDGF/p75 (unknown origin) interaction at 100 uM after 1hr by AlphaScreen assay. (In Alpha technology, singlet oxygen from a donor bead excites a nearby acceptor bead.)
Series [2] in a line: Inhibition of His-6-tagged HIV-1 integrase-recombinant flag-tagged LEDGF/p75 (unknown origin) interaction after 1hr by AlphaScreen assay. The procedure, abridged: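 AlphaScreen. Ni-chelate acceptor and anti-flag donor beads were added (20 µg/ml each final), then incubated 1 h at 30 °C in low light. Acceptor-bead light emission was read.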
For series [3], the target named is Human immunodeficiency virus type 1 integrase (Human immunodeficiency virus 1, UniProt Q7ZJM1). As to the kind of experiment: Inhibition of HIV-1 integrase strand transfer activity using 3'-end biotin labelled oligonucleotide/5'-end digoxigenin labelled oligonucleotide as substrate after 1 hr by ELISA. In a few lines:
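ELISA strand-transfer assay. Integrase (diluted in 750 mM NaCl, 10 mM Tris pH 7.6, 10% glycerol, 1 mM β-mercaptoethanol; 1.6 µM) was mixed with annealed oligonucleotides (7 nM): a 3'-biotin strand plus a 5'-digoxigenin strand lacking 3'-terminal GT. Buffer contained MgCl2, DTT, HEPES pH 7.5, 5% PEG and 15% DMSO. Incubation 1 h at 37 °C, NaOH denaturation, detection on avidin-coated plates.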
(In general: ELISA stands for enzyme-linked immunosorbent assay.)

In series [4] the test system is Human immunodeficiency virus 1. Kind of series: Antiviral activity against HIV-1 3B infected in MT4 cells assessed as inhibition of virus-induced cytopathic effect by MTT assay. It is filed as functional, organism-based. The settings on record: Human immunodeficiency virus 1, 3B. The procedure, abridged: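 MT-4 lymphocytes infected with 100–300 CCID50 of HIV(IIIB) stock (CCID50 titrated on MT-4 cells), with fivefold serial compound dilutions. Protection against virus-induced cytopathic effect read by MTT reduction to formazan, measured spectrophotometrically. EC50 = concentration giving 50% protection against CPE.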
(Damage to the host cells serves as the signal in cytopathic effect assays.)

The nature of series [5]: Selectivity index, ratio of CC50 for human MT4 cells to EC50 for HIV-1 3B. It is filed as toxicity, cell-based. The settings on record: read-out: Ratio CC50/EC50. In a few lines:
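Ratio CC50/EC50. CC50 comes from the MTT viability assay on uninfected MT-4 cells. EC50 comes from the MTT protection assay on MT-4 cells infected with HIV(IIIB).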

Series [6] is described as follows: Cytotoxicity against human MT4 cells assessed as cell viability by MTT assay. It is filed as cell-based. In a few lines:
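Uninfected MT-4 lymphocytes exposed to fivefold serial compound dilutions, run in parallel with the antiviral test. Viability read by MTT reduction to formazan by mitochondrial dehydrogenase, measured spectrophotometrically. CC50 = concentration lowering MT-4 viability by 50%.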

Active and inactive are the calls of the source. The rule behind the calls is not given here. A value given as a limit tells only on which side of the number the result lay.

Sequence of Human immunodeficiency virus type 1 integrase (Q7ZJM1 whole entry): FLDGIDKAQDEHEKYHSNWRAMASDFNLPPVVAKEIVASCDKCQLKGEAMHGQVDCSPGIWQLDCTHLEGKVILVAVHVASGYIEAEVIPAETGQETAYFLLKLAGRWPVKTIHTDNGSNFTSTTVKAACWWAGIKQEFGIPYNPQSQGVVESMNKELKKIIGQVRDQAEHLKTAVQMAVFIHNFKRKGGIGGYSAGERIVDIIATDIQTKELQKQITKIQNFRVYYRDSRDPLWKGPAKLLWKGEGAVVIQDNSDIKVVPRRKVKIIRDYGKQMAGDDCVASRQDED

Broadly, the inhibition is the relative decrease from the control value, in per cent. As for `CC(C)(C)c1ccc(Cn2cc(C(=O)/C=C(\O)C(=O)O)c3cc(F)ccc32)cc1`, the inhibition in series [1] came to 33%.

For the compound `COc1ccc2c(c1)c(C(=O)C1=C(O)C(=O)OC1)cn2Cc1cc(C)cc(C)c1`, the inhibition in series [1] was 66%.

As a reminder, the IC50 is the concentration at which inhibition is half-maximal. Usually EC50 stands for the midpoint of the concentration-response curve. As a reminder, the CC50 is the concentration at which the toxic effect on the cells reaches its halfway point. Regarding `O=C(O)/C(O)=C/C(=O)c1cn(Cc2ccc(C(F)(F)F)cc2)c2ccc(Cl)cc12`, the IC50 was 32.9 µM in series [2] and 260 nM in series [3]. For the same compound, the inhibition in series [1] is 80%. Further, in series [4], the EC50 was found to be 5.09 µM. Also, the selectivity ratio in series [5] is 5. Besides, in series [6], the CC50 came out at 23 µM.

Regarding `COc1ccc2c(c1)c(C(=O)/C=C(\O)C(=O)O)cn2Cc1ccc(C(F)(F)F)cc1C(F)(F)F`, the inhibition in series [1] stood at 33%.

In the case of `O=C(O)/C(O)=C/C(=O)c1cn(Cc2ccc(-c3ccccc3)cc2)c2ccc(F)cc12`, the IC50 in series [2] came out at 8.1 µM. Also, the inhibition in series [1] worked out at 72%.

Consider `CC(C)(C)c1ccc(Cn2cc(C(=O)C3=C(O)C(=O)OC3)c3cc(F)ccc32)cc1`, for which the IC50 in series [2] is 36.2 µM. The inhibition in series [1] turned out to be 96%.

Take `Cc1cc(C)c(Cn2cc(C(=O)C3=C(O)C(=O)OC3)c3cc(Cl)ccc32)c(C)c1`: the IC50 in series [2] worked out at 23.6 µM. The inhibition in series [1] amounted to 85%. The concentration giving a half-maximal response (EC50) in series [4] was 19.8 µM. Also, the selectivity ratio in series [5] is 2. Moreover, in series [6], the CC50 is 40.5 µM.

Take `O=C1OCC(C(=O)c2cn(Cc3ccc(-c4ccccc4)cc3)c3ccc(Cl)cc23)=C1O`: the IC50 in series [2] amounted to 21.8 µM. Besides, in series [1], the inhibition turned out to be 80%.

Take `O=C1OCC(C(=O)c2cn(Cc3ccc(C(F)(F)F)cc3C(F)(F)F)c3ccc(F)cc23)=C1O`: the inhibition in series [1] was determined as 37%.

For `O=C(O)/C(O)=C/C(=O)c1cn(Cc2ccc(C(F)(F)F)cc2C(F)(F)F)c2ccc(F)cc12`, in series [1], the inhibition result was “inactive”.

In the case of `O=C1OCC(C(=O)c2cn(Cc3ccc(C(F)(F)F)cc3)c3ccc(Cl)cc23)=C1O`, the IC50 in series [2] was found to be 12.3 µM. Further, the inhibition in series [1] was 92%.

`COc1ccc2c(c1)c(C(=O)/C=C(\O)C(=O)O)cn2Cc1cc(C)cc(C)c1`: the IC50 in series [2] was 53.9 µM; in series [3] it was 1090 nM. The inhibition in series [1] amounted to 89%. Further, the EC50 in series [4] turned out to be 2.24 µM. Also, the selectivity ratio in series [5] amounted to 23. Moreover, in series [6], the CC50 came to 51 µM.

Regarding `Cc1cc(C)cc(Cn2cc(C(=O)/C=C(\O)C(=O)O)c3cc(Cl)ccc32)c1`, the inhibition entry in series [1] is “inactive”. Besides, in series [4], the EC50 came to 56.1 µM. For the same compound, the selectivity ratio in series [5] is more than 2. In addition, in series [6], the CC50 is more than 125 µM.

For `Cc1cc(C)cc(Cn2cc(C(=O)C3=C(O)C(=O)OC3)c3cc(F)ccc32)c1`, the IC50 in series [2] stood at 20.3 µM. The inhibition in series [1] stood at 73%.

On to `COc1ccc2c(c1)c(C(=O)/C=C(\O)C(=O)O)cn2Cc1ccc(C(F)(F)F)cc1`, for which, in series [1], the inhibition came to 40%.

Take `Cc1cc(C)cc(Cn2cc(C(=O)/C=C(\O)C(=O)O)c3c(O)cccc32)c1`: the IC50 in series [2] stood at 3.5 µM. Besides, the EC50 in series [4] came out at 4.63 µM. For the same compound, the selectivity ratio in series [5] came out at 10. Moreover, in series [6], the 50% cytotoxic concentration (CC50) was determined as 44 µM.

Take `COc1ccc2c(c1)c(C(=O)C1=C(O)C(=O)OC1)cn2Cc1ccc(C(F)(F)F)cc1`: the IC50 in series [2] turned out to be 52.2 µM. In addition, in series [1], the inhibition is 65%.

As for `Cc1cc(C)c(Cn2cc(C(=O)/C=C(\O)C(=O)O)c3cc(Cl)ccc32)c(C)c1`, the IC50 in series [2] was more than 100 µM. For the same compound, in series [1], the inhibition came to 59%.

As to `Cc1cc(C)cc(Cn2cc(C(=O)/C=C(\O)C(=O)O)c3cc(F)ccc32)c1`, the inhibition in series [1] was found to be 26%.

Regarding `CC(C)(C)c1ccc(Cn2cc(C(=O)C3=C(O)C(=O)OC3)c3cc(Cl)ccc32)cc1`, the IC50 in series [2] came to 52.5 µM. For the same compound, in series [1], the inhibition was 83%. Also, in series [4], the EC50 turned out to be 23.4 µM. Further, the selectivity ratio in series [5] was found to be 2. Further, in series [6], the CC50 amounted to 53 µM.

Turning to `Cc1cc(C)c(Cn2cc(C(=O)/C=C(\O)C(=O)O)c3cc(F)ccc32)c(C)c1`, the IC50 in series [2] was 15.2 µM; in series [3] it was 2510 nM. The inhibition in series [1] was 71%. The EC50 in series [4] was 5.14 µM. Besides, in series [5], the selectivity ratio amounted to 21. Also, the CC50 in series [6] worked out at 104 µM.

For `Cc1cc(C)cc(Cn2cc(C(=O)C3=C(O)C(=O)OC3)c3cc(Cl)ccc32)c1`, in series [2], the IC50 was 23.1 µM. Further, the inhibition in series [1] is 96%. The EC50 in series [4] turned out to be 16.9 µM. In series [5], the selectivity ratio amounted to 3. Besides, the CC50 in series [6] was determined as 53.5 µM.

On to `COc1ccc2c(c1)c(C(=O)C1=C(O)C(=O)OC1)cn2Cc1ccc(C(F)(F)F)cc1C(F)(F)F`, for which, in series [2], the IC50 turned out to be 39.5 µM. Also, the inhibition in series [1] worked out at 61%.

As to `COc1ccc2c(c1)c(C(=O)/C=C(\O)C(=O)O)cn2Cc1ccc(-c2ccccc2)cc1`, the IC50 in series [2] is more than 100 µM. For the same compound, the inhibition in series [1] was 59%.

Take `O=C1OCC(C(=O)c2cn(Cc3ccc(C(F)(F)F)cc3)c3ccc(F)cc23)=C1O`: in series [2], the IC50 is 12.2 µM. Also, in series [1], the inhibition amounted to 65%.

With `O=C1OCC(C(=O)c2cn(Cc3ccc(C(F)(F)F)cc3C(F)(F)F)c3ccc(Cl)cc23)=C1O`, in series [2], the IC50 worked out at 21.5 µM. In series [1], the inhibition was 86%.

For `COc1cccc2c1c(C(=O)/C=C(\O)C(=O)O)cn2Cc1ccc(F)cc1`, in series [2], the IC50 was 36.2 µM. For the same compound, in series [5], the selectivity ratio was 70.

As to `CC(C)(C)c1ccc(Cn2cc(C(=O)/C=C(\O)C(=O)O)c3cc(Cl)ccc32)cc1`, the IC50 in series [2] turned out to be 10 µM. Further, in series [1], the inhibition is 88%.

`O=C(O)/C(O)=C/C(=O)c1cn(Cc2ccc(C(F)(F)F)cc2C(F)(F)F)c2ccc(Cl)cc12`: the IC50 in series [2] was found to be 3.8 µM. Moreover, in series [1], the inhibition came out at 80%.

As to `O=C(O)/C(O)=C/C(=O)c1cn(Cc2ccc(-c3ccccc3)cc2)c2ccc(Cl)cc12`, the inhibition in series [1] turned out to be 31%.

`COc1ccc2c(c1)c(C(=O)C1=C(O)C(=O)OC1)cn2Cc1c(C)cc(C)cc1C`: the IC50 in series [2] was 33.2 µM. Further, the inhibition in series [1] was 82%.

Take `COc1ccc2c(c1)c(C(=O)/C=C(\O)C(=O)O)cn2Cc1ccc(C(C)(C)C)cc1`: in series [2], the IC50 is 91.7 µM. The inhibition in series [1] is 65%.

In the case of `COc1ccc2c(c1)c(C(=O)C1=C(O)C(=O)OC1)cn2Cc1ccc(-c2ccccc2)cc1`, in series [1], the inhibition was found to be 51%.

As to `Cc1cc(C)c(Cn2cc(C(=O)C3=C(O)C(=O)OC3)c3cc(F)ccc32)c(C)c1`, in series [2], the IC50 was 5.6 µM. The inhibition in series [1] is 81%. Moreover, the EC50 in series [4] is 49 µM. Besides, the selectivity ratio in series [5] came out at 2. Moreover, in series [6], the CC50 was 107 µM.

For the compound `O=C(O)/C(O)=C/C(=O)c1cn(Cc2ccc(C(F)(F)F)cc2)c2ccc(F)cc12`, the IC50 was 17.8 µM in series [2] and 1550 nM in series [3]. In series [1], the inhibition came out at 77%. The concentration for a half-maximal effect (EC50) in series [4] is 7.83 µM. Moreover, the selectivity ratio in series [5] amounted to 2. For the same compound, the cytotoxic concentration (CC50) in series [6] came to 15 µM.

Regarding `COc1ccc2c(c1)c(C(=O)C1=C(O)C(=O)OC1)cn2Cc1ccc(C(C)(C)C)cc1`, in series [2], the IC50 came to 17.1 µM. In addition, in series [1], the inhibition was found to be 93%.

Turning to `COc1ccc2c(c1)c(C(=O)/C=C(\O)C(=O)O)cn2Cc1c(C)cc(C)cc1C`, the 50% inhibitory concentration (IC50) was found to be 33.1 µM in series [2] and 420 nM in series [3]. Moreover, the inhibition in series [1] was 72%. For the same compound, the EC50 in series [4] was 3.23 µM. The selectivity ratio in series [5] was determined as 8. For the same compound, the CC50 in series [6] was 23.5 µM.

Regarding `O=C1OCC(C(=O)c2cn(Cc3ccc(-c4ccccc4)cc3)c3ccc(F)cc23)=C1O`, the concentration for half-maximal inhibition (IC50) in series [2] was found to be 15.8 µM. Besides, in series [1], the inhibition was 89%.

These data come from ChEMBL document CHEMBL3232966, “A new potential approach to block HIV-1 replication via protein-protein interaction and strand-transfer inhibition” (Bioorg Med Chem, 2014).
